In brackets after ≈: the same amount, converted by molar mass. Activity calls are given as the source filed them. The calls are words filed in the database; no cut-off is given here.
Columns and labels:
[1] = test system: Human immunodeficiency virus 1; test: Antiviral activity against HIV1 3B in human MT4 cells assessed as protection against virus-induced cytopathogenicity by MTT assay; format: functional, organism-based; set-up: Activity: concentration or dose not given beside the values; conditions: for IC50: Human immunodeficiency virus 1, 3B, MT4
How it was run: (§1)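 MT-4 cells at 6 × 10⁵ cells/ml infected with HIV-1 IIIB or HIV-2 ROD at 100–300 CCID50; compounds in serial five-fold dilutions, triplicate mock- and virus-infected wells. MTT viability read at 540 and 690 nm after 5 days, median OD of three wells; EC50 = 50% protection from viral cytopathic effect.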

[2] = test system: Human immunodeficiency virus 2; test: Antiviral activity against HIV2 ROD in human MT4 cells assessed as protection against virus-induced cytopathogenicity by MTT assay; format: functional, organism-based; set-up: Activity: concentration or dose not given beside the values; conditions: for IC50: Human immunodeficiency virus 2, ROD, MT4; how it was run: as §1
[3] = Cytotoxicity against human MT4 cells by MTT assay; format: cell-based
How it was run: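 Mock-infected MT-4 cells (6 × 10⁵ cells/ml) with serial five-fold compound dilutions in triplicate; MTT reduction read at 540 and 690 nm after 5 days, median OD of three wells; CC50 = concentration reducing OD540 of mock-infected control by 50%.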

[4] = Cytotoxicity against human HeLa cells; format: cell-based
How it was run: (§2)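 Uninfected cell cultures exposed to test compounds alongside antiviral assays; minimum cytotoxic concentration (MCC) = concentration causing a microscopically detectable alteration of cell morphology.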

[5] = test system: Vesicular stomatitis virus; test: Antiviral activity against vesicular stomatitis virus in human HeLa cells assessed as inhibition of virus-induced cytopathogenicity; format: functional
How it was run: (§3)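 Confluent cell monolayers (E6SM, HEL, HeLa or Vero, per line) inoculated with 100 CCID50 virus; 1 h adsorption, residual virus removed, then incubated with compound at 400, 200, 100 … µg/ml. Cytopathicity scored once complete in untreated virus controls; MIC = concentration inhibiting virus-induced cytopathicity.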

Coxsackievirus B4 [6] = test: Antiviral activity against Coxsackie virus B4 in human HeLa cells assessed as inhibition of virus-induced cytopathogenicity; format: functional; conditions: Enterovirus B; how it was run: as §3
[7] = test system: Respiratory syncytial virus; test: Antiviral activity against respiratory syncytial virus in human HeLa cells assessed as inhibition of virus-induced cytopathogenicity; format: functional; how it was run: as §3
E6SM = test: (§4) Cytotoxicity against human E6SM cells; format: cell-based; conditions: e6sm; how it was run: as §2
[8] = Cytotoxicity against human HEL cells assessed as alteration of cell morphology; format: cell-based; how it was run: as §2
Human alphaherpesvirus 1 [9] = test: Antiviral activity against HSV1 KOS in human E6SM cells assessed as reduction of virus-induced cytopathogenicity; format: functional; conditions: Human alphaherpesvirus 1, KOS; how it was run: as §3
Human alphaherpesvirus 1 [10] = test: Antiviral activity against HSV1 KOS in human HEL cells assessed as reduction of virus-induced cytopathogenicity; format: functional; conditions: Human alphaherpesvirus 1, KOS; how it was run: as §3
Human alphaherpesvirus 2 [11] = test: Antiviral activity against HSV2 G in human E6SM cells assessed as reduction of virus-induced cytopathogenicity; format: functional; conditions: Human alphaherpesvirus 2, G; how it was run: as §3
Human alphaherpesvirus 2 [12] = test: Antiviral activity against HSV2 G in human HEL cells assessed as reduction of virus-induced cytopathogenicity; format: functional; conditions: Human alphaherpesvirus 2, G; how it was run: as §3
[13] = test system: Vesicular stomatitis virus; test: Antiviral activity against in Vesicular stomatitis virus in human E6SM cells assessed as reduction of virus-induced cytopathogenicity; format: functional; how it was run: as §3
[14] = test system: Vesicular stomatitis virus; test: Antiviral activity against in Vesicular stomatitis virus in human HEL cells assessed as reduction of virus-induced cytopathogenicity; format: functional; how it was run: as §3
Human alphaherpesvirus 1 [15] = test: Antiviral activity against thymidine kinase deficient and acyclovir resistant HSV1 KOS in human E6SM cells assessed as reduction of virus-induced cytopathogenicity; format: functional; conditions: Human alphaherpesvirus 1, KOS; how it was run: as §3
Human alphaherpesvirus 1 [16] = test: Antiviral activity against thymidine kinase deficient and acyclovir resistant HSV1 KOS in human HEL cells assessed as reduction of virus-induced cytopathogenicity; format: functional; conditions: Human alphaherpesvirus 1, KOS; how it was run: as §3
Vero = test: Cytotoxicity against african green monkey Vero cells; format: cell-based; conditions: chlorocebus sabaeus; how it was run: as §2
Coxsackievirus B4 [17] = test: Antiviral activity against Coxsackie virus B4 in african green monkey Vero cells assessed as reduction of virus-induced cytopathogenicity; format: functional; conditions: Enterovirus B; how it was run: as §3
Punta Toro virus = test: Antiviral activity against Punta Toro virus in african green monkey Vero cells assessed as reduction of virus-induced cytopathogenicity; format: functional; how it was run: as §3
Human respirovirus 3 = test: Antiviral activity against Parainfluenza 3 virus in african green monkey Vero cells assessed as reduction of virus-induced cytopathogenicity; format: functional; how it was run: as §3
[18] = test system: Mammalian orthoreovirus 1; test: Antiviral activity against Reo virus 1 in african green monkey Vero cells assessed as reduction of virus-induced cytopathogenicity; format: functional; how it was run: as §3
Sindbis virus = test: Antiviral activity against Sindbis virus in african green monkey Vero cells assessed as reduction of virus-induced cytopathogenicity; format: functional; how it was run: as §3
[19] = test system: Mycobacterium tuberculosis; test: Antitubercular activity against Mycobacterium tuberculosis H37Rv
Mycobacterium avium = test: Antitubercular activity against Mycobacterium avium; format: functional
Mycolicibacterium aurum = test: Antitubercular activity against Mycobacterium aurum A1; format: functional
[20] = as §4; format: cell-based; conditions: E6SM cells; how it was run: as §2
Human betaherpesvirus 5 [21] = test: Antiviral activity against human cytomegalovirus AD169 infected HEL cells assessed as reduction in virus plaque formation; format: functional, organism-based; conditions: Human betaherpesvirus 5, AD169, HEL
Human betaherpesvirus 5 [22] = test: Antiviral activity against human cytomegalovirus Davis infected HEL cells assessed as reduction in virus plaque formation; format: functional, organism-based; conditions: Human betaherpesvirus 5, Davis
Human alphaherpesvirus 3 [23] = test: Antiviral activity against TK+ VZV OKA infected HEL cells assessed as reduction in virus plaque formation; format: functional, organism-based; conditions: Human alphaherpesvirus 3, OKA
Human alphaherpesvirus 3 [24] = test: Antiviral activity against TK- VZV 07/1 infected HEL cells assessed as reduction in virus plaque formation; format: functional, organism-based; conditions: Human alphaherpesvirus 3, 07/1, HEL
[25] = test system: Mycobacterium tuberculosis; test: Antitubercular activity against Mycobacterium tuberculosis H37Rv at 6.25 ug/ml by MABA assay; format: functional
[26] = Cytotoxicity against human HEL cells assessed as reduction of cell growth; format: cell-based
How it was run: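 HEL cells; CC50 = compound concentration reducing cell growth by 50%.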

SMILES | Activity [1] [%] | IC50 [1] [µg/mL] | Activity [2] [%] | IC50 [2] [µg/mL] | CC50 [3] [µg/mL] | MCC [4] [µg/mL] | MIC [5] [µg/mL] | MIC (Coxsackievirus B4 [6]) [µg/mL] | MIC [7] [µg/mL] | MCC [8] [µg/mL] | MIC (Human alphaherpesvirus 1 [9]) [µg/mL] | MIC (Human alphaherpesvirus 1 [10]) [µg/mL] | MIC (Human alphaherpesvirus 2 [11]) [µg/mL] | MIC (Human alphaherpesvirus 2 [12]) [µg/mL] | MIC [13] [µg/mL] | MIC [14] [µg/mL] | MIC (Human alphaherpesvirus 1 [15]) [µg/mL] | MIC (Human alphaherpesvirus 1 [16]) [µg/mL] | Activity (Vero) | MIC (Coxsackievirus B4 [17]) [µg/mL] | other results
CCCCCCNC(=S)Nc1ccc(-c2n[nH]c(=S)n2CCCCCC)cc1 | 3 | > 1.71 | 1 | > 1.71 | 1.71 (≈ 4.07 µM) | 16 | > 3.2 | > 3.2 | > 3.2 | 16 | > 3.2 | > 3.2 | > 3.2 | > 3.2 | > 3.2 | > 3.2 | > 3.2 | > 3.2 | 16 µg/mL | > 3.2 | Activity (E6SM): 16 µg/mL; MIC (Punta Toro virus): > 3.2 µg/mL; MIC (Human respirovirus 3): > 3.2 µg/mL; MIC [18]: > 3.2 µg/mL; MIC (Sindbis virus): > 3.2 µg/mL
CC(C)CCOc1ccc(NC(=S)Nc2ccc(OCCC(C)C)cc2)cc1 [TIOCARLIDE] | – | – | – | – | – | – | – | – | – | – | – | – | – | – | – | – | – | – | – | – | MIC [19]: 2.5 µg/mL (≈ 6.24 µM); MIC (Mycobacterium avium): 2 µg/mL (≈ 4.99 µM); MIC (Mycolicibacterium aurum): 2 µg/mL (≈ 4.99 µM)
Cn1c(COc2ccc(NC(=S)Nc3ccccc3)cc2)n[nH]c1=S | 3.5 | > 98.9 | 6.5 | > 87.8 | ≥ 87.8 | > 400 | > 400 | > 400 | > 400 | 400 | > 80 | > 80 | > 80 | > 80 | > 80 | > 80 | > 80 | > 80 | 400 µg/mL | > 80 | MCC [20]: 400 µg/mL; MIC (Punta Toro virus): > 80 µg/mL; EC50 (Human betaherpesvirus 5 [21]): 66 µg/mL (≈ 178 µM); EC50 (Human betaherpesvirus 5 [22]): 49 µg/mL (≈ 132 µM); EC50 (Human alphaherpesvirus 3 [23]): 33 µg/mL (≈ 88.8 µM); EC50 (Human alphaherpesvirus 3 [24]): 38 µg/mL (≈ 102 µM); inhibition at 6.25 µg/mL [25]: 70%; MIC (Human respirovirus 3): > 80 µg/mL; MIC [18]: > 80 µg/mL; MIC (Sindbis virus): > 80 µg/mL; CC50 [26]: > 50 µg/mL
C=CCNC(=S)Nc1ccc(OCc2n[nH]c(=S)n2CC=C)cc1 | 3 | > 66.5 | 1 | > 69.7 | 71.5 (≈ 198 µM) | 400 | > 80 | > 80 | > 80 | > 400 | 240 (≈ 664 µM) | 240 (≈ 664 µM) | 240 (≈ 664 µM) | 240 (≈ 664 µM) | > 400 | > 400 | 240 (≈ 664 µM) | 240 (≈ 664 µM) | 400 µg/mL | 48 (≈ 133 µM) | MCC [20]: > 400 µg/mL; MIC (Punta Toro virus): > 80 µg/mL; EC50 (Human betaherpesvirus 5 [21]): 100 µg/mL (≈ 277 µM); EC50 (Human betaherpesvirus 5 [22]): 77 µg/mL (≈ 213 µM); EC50 (Human alphaherpesvirus 3 [23]): 41 µg/mL (≈ 113 µM); EC50 (Human alphaherpesvirus 3 [24]): 46 µg/mL (≈ 127 µM); inhibition at 6.25 µg/mL [25]: 59%; MIC (Human respirovirus 3): > 80 µg/mL; MIC [18]: > 80 µg/mL; MIC (Sindbis virus): > 80 µg/mL; CC50 [26]: > 50 µg/mL
C=CCn1c(COc2ccc(N)cc2)n[nH]c1=S | 3.5 | > 125 | 9 | > 125 | > 125 | > 400 | > 400 | > 400 | > 400 | > 400 | > 400 | > 400 | 240 (≈ 915 µM) | 240 (≈ 915 µM) | > 400 | > 400 | > 400 | > 400 | 400 µg/mL | > 80 | MCC [20]: > 400 µg/mL; MIC (Punta Toro virus): > 80 µg/mL; EC50 (Human betaherpesvirus 5 [21]): > 100 µg/mL; EC50 (Human betaherpesvirus 5 [22]): > 100 µg/mL; EC50 (Human alphaherpesvirus 3 [23]): > 100 µg/mL; EC50 (Human alphaherpesvirus 3 [24]): > 100 µg/mL; Activity [25]: inactive; MIC (Human respirovirus 3): > 80 µg/mL; MIC [18]: > 80 µg/mL; MIC (Sindbis virus): > 80 µg/mL; CC50 [26]: > 50 µg/mL
CCn1c(COc2ccc(N)cc2)n[nH]c1=S | 6 | > 125 | 8 | > 125 | > 125 | ≥ 400 | > 400 | > 400 | > 400 | > 400 | > 400 | > 400 | 240 (≈ 959 µM) | 240 (≈ 959 µM) | > 400 | > 400 | 240 (≈ 959 µM) | 240 (≈ 959 µM) | 80 µg/mL | > 16 | MCC [20]: > 400 µg/mL; MIC (Punta Toro virus): > 16 µg/mL; EC50 (Human betaherpesvirus 5 [21]): > 100 µg/mL; EC50 (Human betaherpesvirus 5 [22]): > 100 µg/mL; EC50 (Human alphaherpesvirus 3 [23]): > 100 µg/mL; EC50 (Human alphaherpesvirus 3 [24]): > 100 µg/mL; Activity [25]: inactive; MIC (Human respirovirus 3): > 16 µg/mL; MIC [18]: > 16 µg/mL; MIC (Sindbis virus): > 16 µg/mL; CC50 [26]: > 50 µg/mL
CCn1c(COc2ccc(NC(=S)Nc3ccccc3)cc2)n[nH]c1=S | 26.5 | > 27.2 | 25.5 | > 31.4 | 31.9 (≈ 82.8 µM) | 400 | 80 (≈ 208 µM) | > 80 | > 80 | 400 | > 80 | > 80 | > 80 | > 80 | > 80 | > 80 | > 80 | > 80 | >= 80 ug ml-1 | 48 (≈ 125 µM) | MCC [20]: 400 µg/mL; MIC (Punta Toro virus): > 80 µg/mL; EC50 (Human betaherpesvirus 5 [21]): 41 µg/mL (≈ 106 µM); EC50 (Human betaherpesvirus 5 [22]): 37 µg/mL (≈ 96 µM); EC50 (Human alphaherpesvirus 3 [23]): 29 µg/mL (≈ 75.2 µM); EC50 (Human alphaherpesvirus 3 [24]): 34 µg/mL (≈ 88.2 µM); inhibition at 6.25 µg/mL [25]: 76%; MIC (Human respirovirus 3): > 80 µg/mL; MIC [18]: > 80 µg/mL; MIC (Sindbis virus): > 80 µg/mL; CC50 [26]: > 50 µg/mL
